Data set [1] relates to 4T1. In words: Antitumor activity against mouse 4T1 cells implanted in BALB/c mouse assessed as decrease in lung injury at 5.7 mg/kg,iv administrated once per week for 4 weeks by H and E staining based assay. The format is functional, organism-based. The method, boiled down: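 BALB/c mice bearing orthotopic mammary fat pad 4T1 tumors, dosed iv weekly for 4 weeks with saline vehicle as control. Lung sections stained with hematoxylin and eosin and examined by light microscopy at 40× for metastasis, inflammatory infiltration and alveolar wall thickening.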

The nature of data set [2]: Toxicity in BALB/c mouse xenografted with human HCT-116 cells assessed as body weight loss at 5.7 mg/kg,iv administrated once per week for 3 weeks. The format is organism-based. Conditions: in vivo, 504 h. The gist of the method: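 Nude BALB/c nu/nu mice received subcutaneous human tumour cells into the right flank. Dosing started at mean tumour volume of 100–120 mm3, iv once weekly for 3 weeks; the taxane arm was an equimolar control. Body weight and overt side effects were monitored. Mean ± SEM, n = 8.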
Background: A xenograft is tissue or cells of one species grown in another, often human tumour cells in immunodeficient mice.

Data set [3] relates to 4T1. In words: Antitumor activity against mouse 4T1 cells implanted in BALB/c mouse assessed as decrease in serum IL-6 level at 5.7 mg/kg,iv administrated once per week for 4 weeks by ELISA. The format is functional, organism-based. Background: In an ELISA, binding on a coated surface is turned into a signal by an enzyme label.
The nature of data set [4]: Drug concentration in plasma of Beagle dog at 1.14 mg/kg,iv measured upto 24 hrs. It is filed as ADME, organism-based, Canis lupus familiaris. Conditions: in vivo. The method, boiled down:
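Taxane given as a single intravenous dose: 2.28 mg/kg to rats by injection and 1.14 mg/kg to Beagle dogs by infusion. Plasma concentrations were then measured.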

A short description of data set [5]: Toxicity in BALB/c mouse injected with mouse 4T1 cells assessed as body weight loss at 5.7 mg/kg,iv in presence of compound 6 administrated once per week for 4 weeks. The format is organism-based. The settings on record: in vivo, 672 h.
A short description of data set [6]: Tmax in mouse plasma implanted with mouse 4T1 cells at 5.7 mg/kg,iv measured upto 72 hrs. It is filed as ADME, organism-based.
Data set [7] deals with 4T1. The experiment in a line: Antitumor activity against mouse 4T1 cells implanted in BALB/c mouse assessed as increase in tumor NOD1 expression level at 5.7 mg/kg,iv administrated once per week for 4 weeks in presence of compound 5b by western blot assay. The format is functional, organism-based. The method, boiled down: (§1)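 Tumour-bearing BALB/c mice (4T1 cells into mammary fat pad) given iv saline vehicle or test agents once weekly for 4 weeks. Tumours excised and probed by western blot for MMP9, MMP2 and NOD1, β-actin as loading control. Bands averaged over five mice per group; representative of two independent experiments.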

Data set [8] has as its system 4T1. The experiment in a line: Antitumor activity against mouse 4T1 cells implanted in BALB/c mouse assessed as increase in tumor NOD1 expression level at 5.7 mg/kg,iv administrated once per week for 4 weeks in presence of MDA-205 by western blot assay. The format is functional, organism-based. The gist of the method: as §1
For orientation: Immunoblotting shows a protein as a band on a membrane.

Data set [9] is described as follows: AUC (0-infinity) in Beagle dog at 4 mg/kg,iv measured upto 24 hrs. The format is ADME, organism-based, Canis lupus familiaris. Further details: time < 24 hrs, dose 4 mg/kg, route iv. The settings on record: in vivo. The gist of the method:
(§2)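 Single iv dose: rats 2, 4 or 8 mg/kg by intravenous injection; Beagle dogs 1, 2 or 4 mg/kg by intravenous infusion. Plasma concentration–time data were analysed by sex and pooled. Reported parameters: Cmax, Tmax, AUC0−t, AUC0−∞, MRT0−∞, t1/2, CL, Vss, given as mean ± SD.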

Data set [10] has as its target Cytochrome P450 2C8 (Homo sapiens, UniProt P10632). The experiment in a line: Inhibition of CYP2C8 in human liver microsomes using probe substrate in presence of NADPH. The format is ADME, Microsome.
Data set [11] in a line: Half life in female rat at 2 mg/kg,iv measured upto 24 hrs. The format is ADME, organism-based. The settings on record: in vivo.
Data set [12] is described as follows: MRT (0 to infinity) in female rat at 8 mg/kg,iv measured upto 24 hrs. The format is ADME, organism-based. The settings on record: in vivo.
Data set [13] can be described thus: Acute toxicity in Beagle dog assessed as lethal dose at iv administration. The format is organism-based, Canis lupus familiaris. The settings on record: in vivo. The method, boiled down:
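Acute toxicity after a single intravenous administration. […] In dogs, an approximate lethal dose range was determined.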

A short description of data set [14]: Volume of distribution at steady state in rat at 2 mg/kg,iv measured upto 24 hrs. The format is ADME, organism-based. Conditions: in vivo, read-out: Vdss.
Data set [15] in a line: Half life in male Beagle dog at 4 mg/kg,iv measured upto 24 hrs. It is filed as ADME, organism-based, Canis lupus familiaris. The settings on record: in vivo.
The nature of data set [16]: Half life in Beagle dog at 2 mg/kg,iv measured upto 24 hrs. It is filed as ADME, organism-based, Canis lupus familiaris. Conditions: in vivo.
A short description of data set [17]: Stability in human plasma assessed as compound remaining at 40 uM incubated for 6 hrs. It is filed as ADME, cell-free.
The nature of data set [18]: AUC (0-infinity) in rat at 2 mg/kg,iv measured upto 24 hrs. The format is ADME, organism-based. Further details: dose 2 mg/kg, time < 24 hrs, route iv. The settings on record: in vivo. The gist of the method:
as §2

Data set [19] in a line: Stability in mouse plasma assessed as compound remaining at 1 uM incubated for 6 hrs. The format is ADME, cell-free.
The nature of data set [20]: Plasma protein binding in rat plasma incubated for 4 hrs. The format is ADME, cell-free. Conditions: read-out: PPB (converted).
The nature of data set [21]: AUC (0-t) in Beagle dog at 1 mg/kg,iv measured upto 24 hrs. The format is ADME, organism-based, Canis lupus familiaris. Further details: dose 1 mg/kg, time < 24 hrs, route iv. The settings on record: in vivo. The method, boiled down: as §2
Data set [22] is described as follows: AUC (0-t) in female Beagle dog at 2 mg/kg,iv measured upto 24 hrs. The format is ADME, organism-based, Canis lupus familiaris. The settings on record: in vivo. More on the design: dose 2 mg/kg, time < 24 hrs, route iv. The gist of the method:
as §2

A short description of data set [23]: Tmax in female Beagle dog at 2 mg/kg,iv measured upto 24 hrs. The format is ADME, organism-based, Canis lupus familiaris. Conditions: in vivo.
A short description of data set [24]: Cmax in female rat at 8 mg/kg,iv measured upto 24 hrs. The settings on record: in vivo. Further details: time < 24 hrs, dose 8 mg/kg, route iv. The format is ADME, organism-based. The gist of the method: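 Rats were given a single iv injection at 2, 4 or 8 mg/kg. Plasma parent drug and released docetaxel were followed over time. Cmax, Tmax, AUC, MRT, t1/2, CL and Vss were reported for males, females and all animals combined.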

A short description of data set [25]: Stability in human plasma assessed as compound remaining at 1 uM incubated for 6 hrs. The format is ADME, cell-free.
Data set [26] can be described thus: Drug metabolism in rat feces assessed as metabolite docetaxel formation at 4 mg/kg,iv measured after 24 hrs. It is filed as ADME, organism-based. The settings on record: in vivo.
Data set [27] has as its system MDA-MB-435. The experiment in a line: Antiproliferative activity against human MDA-MB-435 cells assessed inhibition of cell growth incubated for 72 hrs by SRB assay. The format is functional, cell-based. The settings on record: MDA-MB-435, 72 h.
The test system of data set [28] is 4T1. The experiment in a line: Antitumor activity against mouse 4T1 cells implanted in BALB/c mouse assessed as decrease in lung MMP2 expression level at 5 to 20 mg/kg,iv administrated once per week for 4 weeks by western blot assay. The settings on record: dose 5-20 mg/kg. The format is functional, organism-based. The method, boiled down:
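4T1 fat-pad model in BALB/c mice, iv once weekly for 4 weeks; MMP9, MMP2 and NOD1 in spleen, lung and tumour by western blot, β-actin loading control; bands averaged over five mice per group, representative of two independent experiments.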

A short description of data set [29]: Drug metabolism in mouse hepatocytes assessed as MDA-205 metabolite formation at 20 uM incubated for 180 mins. The settings on record: 3 h. It is filed as ADME, cell-based, Hepatocyte.
Data set [30] in a line: AUC (0-infinity) in male rat at 4 mg/kg,iv measured upto 24 hrs. Conditions: in vivo. The format is ADME, organism-based. More on the design: time < 24 hrs, dose 4 mg/kg, route iv. The method, boiled down:
as §2

The nature of data set [31]: Cmax in Beagle dog at 1 mg/kg,iv measured upto 24 hrs. It is filed as ADME, organism-based, Canis lupus familiaris. More on the design: dose 1 mg/kg, time < 24 hrs, route iv. Conditions: in vivo. The gist of the method:
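Beagle dogs were given a single iv infusion at 1, 2 or 4 mg/kg. Plasma parent drug and released docetaxel were followed over time. Cmax, Tmax, AUC, MRT, t1/2, CL and Vss were reported by sex and for all dogs combined.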

The nature of data set [32]: Volume of distribution at steady state in Beagle dog at 4 mg/kg,iv measured upto 24 hrs. It is filed as ADME, organism-based, Canis lupus familiaris. Conditions: in vivo, read-out: Vdss.
The nature of data set [33]: AUC (0-infinity) in male rat at 2 mg/kg,iv measured upto 24 hrs. More on the design: dose 2 mg/kg, time < 24 hrs, route iv. The settings on record: in vivo. The format is ADME, organism-based. The gist of the method:
as §2

Data set [34] is described as follows: AUC (0-t) in rat at 4 mg/kg,iv measured upto 24 hrs. More on the design: time < 24 hrs, dose 4 mg/kg, route iv. The format is ADME, organism-based. The settings on record: in vivo. The method, boiled down:
as §2

Data set [35] is described as follows: Toxicity in Beagle dog assessed as effect on electrocardiogram index at 1 to 4 mg/kg,iv. The format is organism-based, Canis lupus familiaris. Conditions: in vivo, dose 1-4 mg/kg.
Data set [36] in a line: Half life in male rat at 8 mg/kg,iv measured upto 24 hrs. The format is ADME, organism-based. The settings on record: in vivo.
Data set [37] is described as follows: Toxicity in BALB/c mouse xenografted with human NCI-H1975 cells assessed as side effects at 10 mg/kg,iv administrated once per week for 3 weeks. It is filed as organism-based. The settings on record: in vivo, 504 h.

Calls of active or inactive are those of the source. The rule behind the calls is not given here.

Chain of Cytochrome P450 2C8 (P10632 whole entry): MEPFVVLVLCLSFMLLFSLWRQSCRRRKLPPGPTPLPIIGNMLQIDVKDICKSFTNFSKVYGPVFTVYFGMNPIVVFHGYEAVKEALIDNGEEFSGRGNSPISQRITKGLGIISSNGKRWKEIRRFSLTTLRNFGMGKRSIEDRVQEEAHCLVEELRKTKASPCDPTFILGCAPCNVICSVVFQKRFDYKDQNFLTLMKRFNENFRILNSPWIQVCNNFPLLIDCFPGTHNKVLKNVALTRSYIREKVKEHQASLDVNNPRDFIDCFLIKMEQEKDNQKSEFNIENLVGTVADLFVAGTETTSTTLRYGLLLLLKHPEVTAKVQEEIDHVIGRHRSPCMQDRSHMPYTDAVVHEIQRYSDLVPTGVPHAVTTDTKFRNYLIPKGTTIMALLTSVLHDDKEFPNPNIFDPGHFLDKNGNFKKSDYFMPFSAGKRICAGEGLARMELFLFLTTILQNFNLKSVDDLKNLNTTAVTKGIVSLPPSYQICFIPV

`CC(=O)O[C@@]12CO[C@@H]1C[C@H](O)[C@@]1(C)C(=O)[C@H](O)C3=C(C)[C@@H](OC(=O)[C@H](O)[C@@H](NC(=O)OC(C)(C)C)c4ccccc4)C[C@@](O)([C@@H](OC(=O)c4ccccc4)[C@H]21)C3(C)C` [DOCETAXEL ANHYDROUS]: the outcome in [1] and in data set [3] was Active. Further, the Activity result in data set [2] and in data set [5] was “Non-Toxic” each time. This compound also returned a Drug uptake in [4] of 0.8%. The Tmax (as a rule, the time from dosing to the highest level) in data set [6] stood at 1.8 min. Further, the outcome in data set [7] and in [8] was inactive.

For `CC(=O)O[C@@]12CO[C@@H]1C[C@H](O)[C@@]1(C)C(=O)[C@H](O)C3=C(C)[C@@H](OC(=O)[C@H](OC(=O)CCC(=O)NCCCC[C@H](NC(=O)CC[C@@H](NC(=O)[C@H](C)NC(=O)/C=C/c4ccc(F)cc4Cl)C(N)=O)C(=O)O)[C@@H](NC(=O)OC(C)(C)C)c4ccccc4)C[C@@](O)([C@@H](OC(=O)c4ccccc4)[C@H]21)C3(C)C`, the AUC(0-inf) – broadly, the area under the concentration-time curve extrapolated to infinity – in data set [9] came out at 17300 ng·h/mL; in data set [18] it was 5230 ng·h/mL; in data set [30], 20800 ng·h/mL; in data set [33], 6120 ng·h/mL. The half-inhibitory concentration (IC50) – broadly, the concentration that inhibits the measured activity by half – in data set [10] came to 9.97 µM; in data set [27] it was 0.0163 µM. Moreover, the half-life (commonly the time in which the quantity being followed falls by half) in data set [11] was 6.6 min; in data set [15] it was 36.6 min; in data set [16] it was 30.5 min; in [36], 21.4 min. Further, the MRT inf (as a rule, a mean duration of stay, worked out from the concentration-time curve) in data set [12] came out at 28.2 min. In data set [13], the LD was found to be 33 mg/kg. Besides, the Vd was 0.071 L/kg in [14] and 0.08 L/kg in data set [32]. For the same compound, the Stability result in data set [17], in data set [19] and in [25] was “Stable” throughout. In addition, in data set [20], the fraction unbound at 4 h is 0.007. The area under the curve AUC(0-t) (as a rule, exposure summed from dosing to a finite time, without extrapolation to infinity) at 24 h in [21] came to 1590 ng·h/mL; in data set [22], 6970 ng·h/mL; in data set [34], 16900 ng·h/mL. Besides, the Tmax in data set [23] worked out at 30 min. The values for the maximum concentration (Cmax) in [24] and in [31] were 62500 ng/mL and 3880 ng/mL, respectively. For the same compound, the Drug metabolism entry in data set [26] and in data set [29] was “Metabolite_Detected” throughout. Besides, the outcome in data set [28] was inactive. Further, the Activity entry in data set [35] and in [37] was “Non-Toxic” throughout.

For the origin of these results see ChEMBL document CHEMBL5252546, “Salutaxel, a Conjugate of Docetaxel and a Muramyl Dipeptide (MDP) Analogue, Acts as Multifunctional Prodrug That Inhibits Tumor Growth and Metastasis” (J Med Chem, 2018).
